Laboratory results published in ChEMBL document CHEMBL1152370, “N-(4-Fluorobenzyl)-3-hydroxy-9,9-dimethyl-4-oxo-6,7,8,9-tetrahydro-4H-pyrazino[1,2-a]pyrimidine-2-carboxamides a novel class of potent HIV-1 integrase inhibitors” (Bioorg Med Chem Lett, 2009).

Columns and labels:
[1] = biological target: Human immunodeficiency virus type 1 integrase (Human immunodeficiency virus 1, UniProt Q7ZJM1); test: Inhibition of HIV1 recombinant integrase strand transfer activity treated after enzyme assembly and washing
Chain of Human immunodeficiency virus type 1 integrase (Q7ZJM1 whole entry): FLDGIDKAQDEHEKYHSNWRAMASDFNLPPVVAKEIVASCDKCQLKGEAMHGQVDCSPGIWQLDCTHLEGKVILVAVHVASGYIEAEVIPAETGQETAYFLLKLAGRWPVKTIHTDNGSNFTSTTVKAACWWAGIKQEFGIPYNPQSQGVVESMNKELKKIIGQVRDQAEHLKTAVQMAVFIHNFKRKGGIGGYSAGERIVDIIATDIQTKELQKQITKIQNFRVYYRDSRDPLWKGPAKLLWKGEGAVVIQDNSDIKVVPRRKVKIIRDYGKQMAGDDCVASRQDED

[2] = tested on: Human immunodeficiency virus 1; test: Antiviral activity against HIV1 3B infected in human MT4 cells assessed as inhibition of viral spread in presence of 10% heat inactivated fetal bovine serum; assay type: functional; conditions: Human immunodeficiency virus 1, 3B, read-out: CIC95
Procedure, shortened: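 Spread assay of HIV-1 IIIB infection in MT-4 human T-lymphoid cell culture with 10% heat-inactivated fetal bovine serum. The value is the 95% inhibitory concentration (CIC95) for blocking the spread of infection. SD was always ±10% of the value.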

[3] = tested on: Human immunodeficiency virus 1; test: Antiviral activity against HIV1 3B infected in human MT4 cells assessed as inhibition of viral spread in presence of 50% normal human serum; assay type: functional; conditions: Human immunodeficiency virus 1, 3B, read-out: CIC95
Procedure, shortened: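 Spread assay of HIV-1 IIIB infection in MT-4 human T-lymphoid cell culture with 50% normal human serum. The value is the CIC95, the 95% inhibitory concentration for blocking the spread of infection. SD was always ±10% of the value.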

[4] = Plasma clearance in rat; assay type: ADME, organism-based
[5] = Bioavailability in rat; assay type: ADME, organism-based; conditions: in vivo

| Compound | IC50 [1] | IC95 [2] | IC95 [3] | clearance [4] | bioavailability [5] |
| --- | --- | --- | --- | --- | --- |
| CC1(C)c2nc(C(=O)NCc3ccc(F)cc3)c(O)c(=O)n2CCN1Cc1nnn[nH]1 | 2 nM | 500 nM | 1000 nM | – | – |
| Cn1nnc(CN2CCn3c(nc(C(=O)NCc4ccc(F)cc4)c(O)c3=O)C2(C)C)n1 | 6 nM | 7 nM | 31 nM | – | – |
| CC1(C)c2nc(C(=O)NCc3ccc(F)cc3)c(O)c(=O)n2CCN1CCN1CCOCC1 | 3 nM | 500 nM | 1000 nM | – | – |
| CCNC(=O)N1CCn2c(nc(C(=O)NCc3ccc(F)cc3)c(O)c2=O)C1(C)C | 15 nM | 500 nM | – | – | – |
| CC1(C)NCCn2c1nc(C(=O)NCc1ccc(F)cc1)c(O)c2=O | 16 nM | 125 nM | 166 nM | – | – |
| Cn1cnc(CN2CCn3c(nc(C(=O)NCc4ccc(F)cc4)c(O)c3=O)C2(C)C)n1 | 25 nM | 31 nM | 62 nM | – | – |
| Cc1nc(CN2CCn3c(nc(C(=O)NCc4ccc(F)cc4)c(O)c3=O)C2(C)C)no1 | 6 nM | 15 nM | 62 nM | – | – |
| Cn1nnnc1CN1CCn2c(nc(C(=O)NCc3ccc(F)cc3)c(O)c2=O)C1(C)C | 5 nM | 15 nM | 62 nM | – | – |
| CN(C)S(=O)(=O)N1CCn2c(nc(C(=O)NCc3ccc(F)cc3)c(O)c2=O)C1(C)C | 8 nM | 1000 nM | – | – | – |
| CC1(C)c2nc(C(=O)NCc3ccc(F)cc3)c(O)c(=O)n2CCN1CCc1ccccn1 | 12 nM | 250 nM | 1000 nM | – | – |
| CCN(CC)CCN1CCn2c(nc(C(=O)NCc3ccc(F)cc3)c(O)c2=O)C1(C)C | 76 nM | 625 nM | 625 nM | – | – |
| CNC(=O)CN1CCn2c(nc(C(=O)NCc3ccc(F)cc3)c(O)c2=O)C1(C)C | 21 nM | 62 nM | 125 nM | – | – |
| CN(C)C(=O)CN1CCn2c(nc(C(=O)NCc3ccc(F)cc3)c(O)c2=O)C1(C)C | 8 nM | 62 nM | 125 nM | – | – |
| CC1(C)NC(=O)Cn2c1nc(C(=O)NCc1ccc(F)cc1)c(O)c2=O | 5 nM | > 1000 nM | > 1000 nM | – | – |
| Cc1cc(CN2CCn3c(nc(C(=O)NCc4ccc(F)cc4)c(O)c3=O)C2(C)C)on1 | 62 nM | 31 nM | 125 nM | – | – |
| Cc1noc(CN2CCn3c(nc(C(=O)NCc4ccc(F)cc4)c(O)c3=O)C2(C)C)n1 | 13 nM | 15 nM | 62 nM | – | – |
| CC1(C)c2nc(C(=O)NCc3ccc(F)cc3)c(O)c(=O)n2CCN1Cc1ccccn1 | 9 nM | 31 nM | 125 nM | – | – |
| Cn1ccc(CN2CCn3c(nc(C(=O)NCc4ccc(F)cc4)c(O)c3=O)C2(C)C)n1 | 9 nM | 31 nM | 125 nM | – | – |
| CC1(C)c2nc(C(=O)NCc3ccc(F)cc3)c(O)c(=O)n2CCN1Cc1nnco1 | 21 nM | 15 nM | 62 nM | – | – |
| Cc1nnc(CN2CCn3c(nc(C(=O)NCc4ccc(F)cc4)c(O)c3=O)C2(C)C)o1 | 5 nM | 7 nM | 62 nM | – | – |
| CC1(C)c2nc(C(=O)NCc3ccc(F)cc3)c(O)c(=O)n2CCN1S(C)(=O)=O | 10 nM | 1000 nM | – | – | – |
| CN1Cn2c(nc(C(=O)NCc3ccc(F)cc3)c(O)c2=O)C1(C)C | 30 nM | 500 nM | 1000 nM | – | – |
| Cn1cc(CN2CCn3c(nc(C(=O)NCc4ccc(F)cc4)c(O)c3=O)C2(C)C)nn1 | 2 nM | 31 nM | 62 nM | – | – |
| CC1(C)c2nc(C(=O)NCc3ccc(F)cc3)c(O)c(=O)n2CCN1CC(=O)N1CCCC1 | 7 nM | 31 nM | 250 nM | – | – |

| Compound | IC50 [1] | IC95 [2] | IC95 [3] | clearance [4] | bioavailability [5] |
| --- | --- | --- | --- | --- | --- |
| CC1(C)c2nc(C(=O)NCc3ccc(F)cc3)c(O)c(=O)n2CCN1Cc1cn[nH]c1 | 7 nM | 62 nM | 1000 nM | – | – |
| CC(=O)N1CCn2c(nc(C(=O)NCc3ccc(F)cc3)c(O)c2=O)C1(C)C | 5 nM | 1000 nM | – | – | – |
| CC1(C)c2nc(C(=O)NCc3ccc(F)cc3)c(O)c(=O)n2CCN1Cc1cnco1 | 4 nM | 31 nM | 125 nM | – | – |
| Cn1nccc1CN1CCn2c(nc(C(=O)NCc3ccc(F)cc3)c(O)c2=O)C1(C)C | 7 nM | 31 nM | 125 nM | – | – |
| CC1(C)c2nc(C(=O)NCc3ccc(F)cc3)c(O)c(=O)n2CCN1CC(N)=O | 5 nM | 125 nM | 250 nM | – | – |
| CN1CCn2c(nc(C(=O)NCc3ccc(F)cc3)c(O)c2=O)C1(C)C | 6 nM | 125 nM | 250 nM | 10 mL/min/kg | 57% |
| CC1(C)c2nc(C(=O)NCc3ccc(F)cc3)c(O)c(=O)n2CCN1Cc1cocn1 | 3 nM | 31 nM | 93 nM | – | – |
| CC1(C)c2nc(C(=O)NCc3ccc(F)cc3)c(O)c(=O)n2CCN1Cc1ccn[nH]1 | 5 nM | 62 nM | 250 nM | – | – |
| CN1CCN(C(=O)CN2CCn3c(nc(C(=O)NCc4ccc(F)cc4)c(O)c3=O)C2(C)C)CC1 | 21 nM | 62 nM | 125 nM | – | – |
| Cn1nncc1CN1CCn2c(nc(C(=O)NCc3ccc(F)cc3)c(O)c2=O)C1(C)C | 6 nM | 15 nM | 125 nM | – | – |
| CN(C)CCN1CCn2c(nc(C(=O)NCc3ccc(F)cc3)c(O)c2=O)C1(C)C | 62 nM | 1250 nM | 1250 nM | – | – |
| CC1(C)c2nc(C(=O)NCc3ccc(F)cc3)c(O)c(=O)n2CCN1Cc1cnn[nH]1 | 6 nM | 31 nM | 125 nM | – | – |
| CC1(C)c2nc(C(=O)NCc3ccc(F)cc3)c(O)c(=O)n2CCN1Cc1cnccn1 | 6 nM | 31 nM | 125 nM | – | – |
| CC1(C)c2nc(C(=O)NCc3ccc(F)cc3)c(O)c(=O)n2CCN1CC(=O)N1CCOCC1 | 7 nM | 62 nM | 250 nM | – | – |
| CC1(C)NS(=O)(=O)Cn2c1nc(C(=O)NCc1ccc(F)cc1)c(O)c2=O | 7 nM | 5000 nM | > 10000 nM | – | – |
| CC1(C)c2nc(C(=O)NCc3ccc(F)cc3)c(O)c(=O)n2CCN1CC(=O)O | 8 nM | 500 nM | 1000 nM | – | – |
| CN(C)[C@@H]1CCCn2c1nc(C(=O)NCc1ccc(F)cc1)c(O)c2=O | 69 nM | – | – | – | – |
| CC1(C)NCCCn2c1nc(C(=O)NCc1ccc(F)cc1)c(O)c2=O | 20 nM | 500 nM | 250 nM | – | – |
| CC1(C)c2nc(C(=O)NCc3ccc(F)cc3)c(O)c(=O)n2CCN1Cc1ccccc1 | 5 nM | 125 nM | 250 nM | – | – |
| Cc1cnc(CN2CCn3c(nc(C(=O)NCc4ccc(F)cc4)c(O)c3=O)C2(C)C)o1 | 8 nM | 15 nM | 62 nM | – | – |
| CC1(C)NC(=O)n2c1nc(C(=O)NCc1ccc(F)cc1)c(O)c2=O | 32 nM | > 1000 nM | > 1000 nM | – | – |
| CN(C)C(=O)C(=O)N1CCn2c(nc(C(=O)NCc3ccc(F)cc3)c(O)c2=O)C1(C)C | 6 nM | 1000 nM | – | – | – |
| CC1(C)c2nc(C(=O)NCc3ccc(F)cc3)c(O)c(=O)n2CCN1Cc1cscn1 | 9 nM | 15 nM | 125 nM | – | – |
| Cc1nnc(C(=O)NC(C)(C)c2nc(C(=O)NCc3ccc(F)cc3)c(O)c(=O)n2C)o1 [RALTEGRAVIR POTASSIUM] | – | 19 nM | 31 nM | – | – |
